Test results as given in ChEMBL document CHEMBL3864137, “Design, Synthesis, and Pharmacological Evaluation of 2-(2,5-Dimethyl-5,6,7,8-tetrahydroquinolin-8-yl)-N-aryl Propanamides as Novel Smoothened (Smo) Antagonists” (J Med Chem, 2016).
Each block holds one compound with its values, some of them ahead of it. Calls of active or inactive are those of the source. The rule behind the calls is not given here.

Key:
[1] = molecular target: Protein smoothened (Mus musculus, UniProt P56726); test: Inhibition of Smo-mediated Hh signalling pathway in mouse Shh Light2 cells by Gli-luciferase reporter gene assay; assay type: cell-based
Protein smoothened, sequence (P56726 whole entry): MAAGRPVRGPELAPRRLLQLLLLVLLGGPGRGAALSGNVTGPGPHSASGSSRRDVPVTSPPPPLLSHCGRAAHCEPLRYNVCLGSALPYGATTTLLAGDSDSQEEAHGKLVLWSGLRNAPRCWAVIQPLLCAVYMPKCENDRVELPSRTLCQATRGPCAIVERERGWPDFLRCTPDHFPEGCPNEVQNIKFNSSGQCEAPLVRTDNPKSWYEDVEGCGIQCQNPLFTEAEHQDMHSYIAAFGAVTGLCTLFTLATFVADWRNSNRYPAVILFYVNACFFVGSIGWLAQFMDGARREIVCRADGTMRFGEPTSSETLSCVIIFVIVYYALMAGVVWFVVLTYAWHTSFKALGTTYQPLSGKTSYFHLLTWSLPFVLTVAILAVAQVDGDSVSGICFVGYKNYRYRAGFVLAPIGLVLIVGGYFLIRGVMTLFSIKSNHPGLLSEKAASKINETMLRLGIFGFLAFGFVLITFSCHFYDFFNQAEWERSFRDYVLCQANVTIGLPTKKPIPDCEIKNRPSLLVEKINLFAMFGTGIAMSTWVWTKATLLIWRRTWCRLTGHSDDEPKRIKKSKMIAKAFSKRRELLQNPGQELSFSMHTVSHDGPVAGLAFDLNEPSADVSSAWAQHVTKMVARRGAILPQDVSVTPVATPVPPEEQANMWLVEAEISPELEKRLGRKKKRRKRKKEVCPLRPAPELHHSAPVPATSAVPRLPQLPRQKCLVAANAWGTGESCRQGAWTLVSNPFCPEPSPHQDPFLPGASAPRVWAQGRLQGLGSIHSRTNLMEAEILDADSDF
Outline: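 Light II cells (NIH-3T3 stably carrying a Gli-responsive firefly luciferase reporter plus a Renilla luciferase vector), seeded in 96-well plates and treated. Firefly/Renilla activity in the lysates read by dual luciferase assay on a luminometer. IC50 is the mean ± SD of three separate experiments.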

[2] = MRT (0 to infinity) in Sprague-Dawley rat at 1 mg/kg, iv; assay type: ADME, organism-based; settings: in vivo
Outline: (§1)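 SD rats; single dose 1.0 mg/kg i.v. or 3.0 mg/kg p.o., vehicle DMSO, Tween 80, normal saline. Plasma concentration–time profiles give CL, Vss, T1/2, Cmax, Tmax, AUC0-∞ and MRT, with oral bioavailability F estimated from p.o. versus i.v. exposure. Values are the average of three runs.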

[3] = In vivo inhibition of Smo-mediated Hh signalling pathway in athymic nude mouse implanted with mouse Ptch+/- p53-/- medulloblastoma cells assessed as suppression of Gli1-mRNA expression at 25 and 50 mg/kg, ip bid for 13 days measured 4 hrs post last dose by RT-qPCR analysis; assay type: functional, organism-based
Outline: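 Nude mice bearing subcutaneous Ptch+/-;p53-/- medulloblastoma allografts dosed i.p. twice daily for 13 days. Tumors collected 4 h after the last dose for Gli1 mRNA measurement; mean ± SD.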

[4] = AUC (0 to infinity) in Sprague-Dawley rat at 3 mg/kg, po; assay type: ADME, organism-based; design: dose 3 mg/kg, route oral, time infinity; settings: in vivo; outline: as §1
[5] = Half life in Sprague-Dawley rat at 1 mg/kg, iv; assay type: ADME, organism-based; settings: in vivo; outline: as §1
[6] = Antitumor activity against mouse Ptch+/- p53-/- medulloblastoma cells implanted in athymic nude mouse assessed as tumor growth inhibition at 25 mg/kg, ip bid for 13 days relative to control; assay type: functional; settings: Medulloblastoma cell, 312 h, read-out: TGI
Outline: (§2)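 Primary Ptch+/-;p53-/- medulloblastoma passaged subcutaneously in athymic nude mice as 1 mm3 fragments in the right flank. Dosing began at 100–150 mm3: i.p. 25 or 50 mg/kg twice daily for 13 days. Calipers twice weekly, volume = L×W²/2, TGI from volume change against vehicle. Body weight tracked; tumor mean ± SEM, weight mean ± SD.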

[7] = Antitumor activity against mouse Ptch+/- p53-/- medulloblastoma cells implanted in athymic nude mouse assessed as tumor growth inhibition at 50 mg/kg, ip bid for 13 days relative to control; assay type: functional; settings: Medulloblastoma cell, 312 h, read-out: TGI; outline: as §2
[8] = molecular target: Protein smoothened (Mus musculus) (UniProt P56726); test: Inhibition of Smo-mediated Hh signalling pathway in mouse Shh Light2 cells assessed as suppression of Gli1-mRNA expression at 0.1 uM measured after 36 hrs by RT-qPCR analysis; assay type: cell-based
Protein smoothened (Mus musculus), sequence (P56726 whole entry): as above

[9] = Induction of apoptosis in mouse medulloblastoma cells isolated from Ptch+/- p53-/- mouse assessed as early apoptotic cells at 10 uM measured after 24 hrs by Annexin V-FITC/propidium iodide staining based flow cytometry (reference value: 0.7%); assay type: functional, Medulloblastoma cell
[10] = AUClast in Sprague-Dawley rat at 1 mg/kg, iv; assay type: ADME, organism-based; design: dose 1 mg/kg, time 0 - last, route intravenous; settings: in vivo; outline: as §1
[11] = molecular target: Protein smoothened (Homo sapiens) (UniProt Q99835); test: Displacement of BODIPY-cyclopamine from human Smo expressed in HEK293 cells at 0.1 uM measured after 10 hrs by FACS analysis; assay type: cell-based
Protein smoothened (Homo sapiens), sequence (Q99835 whole entry): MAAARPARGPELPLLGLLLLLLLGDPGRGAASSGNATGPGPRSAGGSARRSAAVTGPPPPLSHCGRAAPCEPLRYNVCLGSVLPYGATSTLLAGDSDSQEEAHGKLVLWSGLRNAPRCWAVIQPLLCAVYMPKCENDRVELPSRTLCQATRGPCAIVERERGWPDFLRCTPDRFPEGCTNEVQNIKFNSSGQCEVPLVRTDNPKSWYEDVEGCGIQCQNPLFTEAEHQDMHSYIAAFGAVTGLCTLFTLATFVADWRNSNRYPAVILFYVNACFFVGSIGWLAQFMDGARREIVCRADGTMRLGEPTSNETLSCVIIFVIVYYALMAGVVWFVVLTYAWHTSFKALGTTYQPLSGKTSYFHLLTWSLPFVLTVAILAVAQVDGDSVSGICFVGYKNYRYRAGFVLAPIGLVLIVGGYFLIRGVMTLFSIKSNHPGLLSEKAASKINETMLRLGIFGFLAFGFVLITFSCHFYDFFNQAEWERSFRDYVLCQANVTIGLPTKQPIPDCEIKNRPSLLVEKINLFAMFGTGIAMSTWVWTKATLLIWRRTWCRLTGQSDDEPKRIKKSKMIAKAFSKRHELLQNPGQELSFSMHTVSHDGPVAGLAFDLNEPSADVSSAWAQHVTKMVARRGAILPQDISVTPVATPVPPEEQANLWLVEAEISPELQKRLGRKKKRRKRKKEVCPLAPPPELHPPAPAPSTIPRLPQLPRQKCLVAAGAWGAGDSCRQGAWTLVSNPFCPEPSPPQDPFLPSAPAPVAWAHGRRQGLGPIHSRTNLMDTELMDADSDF
Outline: (§3)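 HEK293 cells on coverslips transfected with hSmo constructs and incubated with BODIPY-cyclopamine plus test drug for 10 h. After PBS wash, paraformaldehyde fixation and Triton X-100 permeabilization, cells were either analysed by FACS or DAPI-mounted for fluorescence microscopy; three experiments.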

[12] = Clearance in Sprague-Dawley rat at 1 mg/kg, iv; assay type: ADME, organism-based; settings: in vivo; outline: as §1
[13] = test system: Mus musculus; test: Toxicity in athymic nude mouse implanted with mouse Ptch+/- p53-/- medulloblastoma cells assessed as body weight loss at 25 and 50 mg/kg, ip bid for 13 days; assay type: organism-based; settings: in vivo, 312 h; outline: as §2
[14] = molecular target: Protein smoothened (Homo sapiens) (UniProt Q99835); test: Displacement of BODIPY-cyclopamine from human Smo expressed in HEK293 cells at 0.1 uM measured after 10 hrs by DAPI staining based fluorescence microscopic assay; assay type: cell-based; outline: as §3
[15] = molecular target: Voltage-gated inwardly rectifying potassium channel KCNH2 (Homo sapiens, UniProt Q12809); test: Inhibition of human ERG
Voltage-gated inwardly rectifying potassium channel KCNH2, sequence (Q12809 whole entry): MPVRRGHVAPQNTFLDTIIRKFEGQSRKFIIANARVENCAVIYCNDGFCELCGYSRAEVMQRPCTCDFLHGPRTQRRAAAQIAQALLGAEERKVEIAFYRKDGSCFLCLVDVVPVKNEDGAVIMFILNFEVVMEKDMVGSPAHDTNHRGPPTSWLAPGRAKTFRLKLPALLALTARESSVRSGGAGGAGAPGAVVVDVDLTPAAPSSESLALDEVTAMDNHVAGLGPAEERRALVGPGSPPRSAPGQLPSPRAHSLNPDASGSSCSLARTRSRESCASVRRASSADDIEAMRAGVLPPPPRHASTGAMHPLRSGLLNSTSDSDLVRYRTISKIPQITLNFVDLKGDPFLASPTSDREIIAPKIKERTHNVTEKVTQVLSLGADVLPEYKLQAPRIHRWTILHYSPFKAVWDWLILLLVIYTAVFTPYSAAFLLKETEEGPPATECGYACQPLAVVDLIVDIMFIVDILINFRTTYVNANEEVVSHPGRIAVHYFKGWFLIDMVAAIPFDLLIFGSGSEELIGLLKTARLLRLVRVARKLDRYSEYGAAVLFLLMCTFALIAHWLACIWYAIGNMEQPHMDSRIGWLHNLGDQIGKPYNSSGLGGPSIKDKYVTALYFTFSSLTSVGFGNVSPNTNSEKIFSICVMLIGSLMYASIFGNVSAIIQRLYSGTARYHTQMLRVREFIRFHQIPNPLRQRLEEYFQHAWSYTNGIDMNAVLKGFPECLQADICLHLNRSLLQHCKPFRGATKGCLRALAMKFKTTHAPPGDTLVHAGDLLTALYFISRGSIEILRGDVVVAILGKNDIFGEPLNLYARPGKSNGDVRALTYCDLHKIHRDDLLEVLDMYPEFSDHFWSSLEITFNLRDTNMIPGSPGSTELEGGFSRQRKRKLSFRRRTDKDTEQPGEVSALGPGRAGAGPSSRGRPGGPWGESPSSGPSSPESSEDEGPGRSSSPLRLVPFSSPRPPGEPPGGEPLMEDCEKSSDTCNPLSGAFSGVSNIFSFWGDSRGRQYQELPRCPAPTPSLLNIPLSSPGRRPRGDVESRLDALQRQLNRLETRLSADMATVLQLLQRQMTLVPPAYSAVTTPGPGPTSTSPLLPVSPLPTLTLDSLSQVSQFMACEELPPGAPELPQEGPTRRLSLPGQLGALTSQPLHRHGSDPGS

[16] = AUClast in Sprague-Dawley rat at 3 mg/kg, po; assay type: ADME, organism-based; design: dose 3 mg/kg, time 0 - last, route oral; settings: in vivo; outline: as §1
[17] = Cmax in Sprague-Dawley rat at 3 mg/kg, po; assay type: ADME, organism-based; design: dose 3 mg/kg, route oral; settings: in vivo; outline: as §1
[18] = Cytotoxicity against human KB cells; assay type: toxicity, cell-based
[19] = test system: Medulloblastoma cell; test: Antiproliferative activity against mouse medulloblastoma cells isolated from Ptch+/- p53-/- mouse measured after 72 hrs by MTS assay; assay type: functional
Outline: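 Medulloblastoma cells from Ptch+/-;p53-/- allografts in nude mice, minced and collagenase-digested, grown in Neurobasal A with B-27, EGF 20 ng/ml, bFGF 20 ng/ml, nonessential amino acids and N-acetyl cysteine 60 µg/ml. Seeded in 96-well plates, treated 72 h, viability read by MTS; mean ± SD.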

[20] = AUC (0 to infinity) in Sprague-Dawley rat at 1 mg/kg, iv; assay type: ADME, organism-based; design: dose 1 mg/kg, time infinity, route intravenous; settings: in vivo; outline: as §1
[21] = Induction of apoptosis in mouse medulloblastoma cells isolated from Ptch+/- p53-/- mouse assessed as late apoptotic cells at 10 uM measured after 24 hrs by Annexin V-FITC/propidium iodide staining based flow cytometry (reference value: 0.1%); assay type: functional, Medulloblastoma cell
[22] = Half life in Sprague-Dawley rat at 3 mg/kg, po; assay type: ADME, organism-based; settings: in vivo; outline: as §1
[23] = molecular target: Protein smoothened (Homo sapiens) (UniProt Q99835); test: Antagonist activity at wild-type Smo (unknown origin) expressed in mouse Shh Light2 cells assessed as suppression of Gli-mRNA expression measured after 36 hrs by dual luciferase reporter gene assay; assay type: cell-based; settings: in the assay text read “Gli-luciferase activity” for “Gli-mRNA expression”
Outline: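 Light II cells transfected with wild-type Smo plasmid to drive Gli-luciferase, exposed to compound for 36 h, then harvested for dual luciferase reporter assay. Mean ± SD.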

[24] = molecular target: Protein smoothened (Mus musculus) (UniProt P56726); test: Potency index, ratio of vismodegib IC50 to test compound IC50 for Smo-mediated Hh signalling pathway in mouse Shh Light2 cells; assay type: cell-based
Outline: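 Ratio of reference to test IC50, both taken from the Gli-luc dual luciferase assay in light II cells (NIH-3T3 with stable Gli-firefly reporter and Renilla vector). IC50 values are from three separate experiments.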

[25] = molecular target: Protein smoothened (Mus musculus) (UniProt P56726); test: Inhibition of Smo in mouse medulloblastoma cells isolated from Ptch+/- p53-/- mouse assessed as decrease in Gli1-mRNA expression at 0.1 uM by qRT-PCR analysis
[26] = Volume of distribution at steady state in Sprague-Dawley rat at 1 mg/kg, iv; assay type: ADME, organism-based; settings: in vivo, read-out: Vdss; outline: as §1
[27] = Tmax in Sprague-Dawley rat at 3 mg/kg, po; assay type: ADME, organism-based; settings: in vivo; outline: as §1
[28] = Oral bioavailability in Sprague-Dawley rat at 3 mg/kg; assay type: ADME, organism-based; settings: in vivo; outline: as §1
[29] = MRT (0 to infinity) in Sprague-Dawley rat at 3 mg/kg, po; assay type: ADME, organism-based; settings: in vivo; outline: as §1
[30] = Cytotoxicity against mouse L1210 cells by MTT assay; assay type: functional, cell-based
[31] = molecular target: Protein smoothened (Homo sapiens) (UniProt Q99835); settings: HEK293, 5 uM
[32] = molecular target: Protein smoothened (Homo sapiens) (UniProt Q99835); settings: HEK293, 5 uM; remark: listed apart in the source

- IC50 [1]: 243 nM
Structure (SMILES): Cc1ccc2c(n1)[C@H]([C@@H](C)C(=O)Nc1ccc(Cl)c(-c3nc4ccccc4o3)c1)CC[C@H]2C

- MRT inf [2]: 3.97 h
- AUC(0-inf) [4]: 1480 ng·h/mL
- half-life [5]: 5.95 h
- inhibition [8]: Active
- AUC(0-t) [10]: 1780 ng·h/mL
- inhibition [11]: Active
- clearance [12]: 9.31 mL/min/kg
- IC50 [1]: 9.53 nM
- inhibition [14]: Active
- AUC(0-t) [16]: 1460 ng·h/mL
- Cmax [17]: 799 ng/mL
- AUC(0-inf) [20]: 1840 ng·h/mL
- half-life [22]: 1.4 h
- inhibition [23]: Dose-dependent effect
- Ratio IC50 [24]: 4 to 5
- inhibition [25]: Active
- Vd [26]: 2.23 L/kg
- Tmax [27]: 0.25 h
- bioavailability [28]: 27.4%
- MRT inf [29]: 1.53 h
Structure (SMILES): Cc1ccc2c(n1)[C@H]([C@@H](C)C(=O)Nc1ccc(Cl)c(-c3nc4ccccc4n3C)c1)CC[C@H]2C
- inhibition [3]: Active
- inhibition in vivo at 25 mg/kg [6]: 81.7%
- inhibition in vivo at 50 mg/kg [7]: 91.5%
- Activity [9]: 21.7%
- Activity [13]: Non-Toxic
- IC50 [15]: > 15000 nM
- IC50 [18]: > 20000 nM
- Activity [19]: Dose-dependent effect
- Activity [21]: 4.6%

- IC50 [1]: 282 nM
Structure (SMILES): Cc1ccc2c(n1)[C@H]([C@@H](C)C(=O)Nc1ccc(Cl)c(-c3nc4ccccc4s3)c1)CC[C@H]2C

- IC50 [1]: 220 nM
Structure (SMILES): Cc1ccc2c(n1)[C@H]([C@@H](C)C(=O)Nc1ccc(Cl)c(-c3nc(C4CC4)no3)c1)CC[C@H]2C

- IC50 [1]: 52.6 nM
Structure (SMILES): Cc1ccc2c(n1)[C@H]([C@@H](C)C(=O)Nc1ccc(Cl)c(-c3nc4ccc(OC(F)(F)F)cc4n3C)c1)CC[C@H]2C

- IC50 [1]: > 1000 nM
Structure (SMILES): C[C@@H]1CC[C@@H]([C@@H](C)C(=O)Nc2ccc(Cl)c(-c3ccccn3)c2)[C@H]2CC(=O)C=C[C@H]21

Structure (SMILES): C[C@H]1[C@@H](O[C@@H](C#N)c2ccc(Br)cc2)O[C@@H]2O[C@@]3(C)CC[C@H]4[C@H](C)CC[C@@H]1[C@@]24OO3
- IC50 [30]: 10 nM

- IC50 [1]: 212 nM
Structure (SMILES): Cc1ccc2c(n1)[C@H]([C@@H](C)C(=O)Nc1ccc(Cl)c(-c3ccccn3)c1)CC[C@H]2C
- IC50 [15]: > 15000 nM
- IC50 [18]: 15000 nM

Structure (SMILES): Cc1ccc2c(n1)[C@H]([C@@H](C)C(=O)Nc1ccc(Cl)c(-c3nc4ccccc4[nH]3)c1)CC[C@H]2C
- IC50 [1]: 45.9 to 46 nM

- IC50 [1]: > 1000 nM
Structure (SMILES): Cc1nc2c(s1)C[C@@H]1[C@H](C2)[C@H]([C@@H](C)C(=O)Nc2ccc(Cl)c(-c3ccccn3)c2)CC[C@H]1C

Structure (SMILES): C[C@H]1[C@@H](CC(=O)Nc2ccc(Cl)c(-c3ccccn3)c2)O[C@@H]2O[C@@]3(C)CC[C@H]4[C@H](C)CC[C@@H]1[C@@]24OO3
- IC50 [1]: 241 nM
- IC50 [15]: > 15000 nM
- IC50 [18]: 6610 nM

- IC50 [1]: 84.5 nM
Structure (SMILES): Cc1ccc2c(n1)[C@H]([C@@H](C)C(=O)Nc1ccc(Cl)c(-c3nc4cc(OC(F)(F)F)ccc4n3C)c1)CC[C@H]2C

- IC50 [1]: > 1000 nM
Structure (SMILES): C[C@@H]1CC[C@@H]([C@@H](C)C(=O)Nc2ccc(Cl)c(-c3ccccn3)c2)[C@H]2CC(O)CC[C@H]21 (stereo partly drawn)

Structure (SMILES): CC1=C2C[C@H]3[C@@H](CC=C4C[C@@H](O)CC[C@@]43C)[C@@H]2CC[C@]12O[C@@H]1C[C@H](C)CN[C@H]1[C@H]2C
- inhibition [31]: Active
- inhibition [32]: Active

- IC50 [1]: 265 nM
Structure (SMILES): Cc1ccc2c(n1)[C@H]([C@@H](C)C(=O)Nc1ccc(Cl)c(-c3nnc(-c4ccnn4C)s3)c1)CC[C@H]2C
